Screens (PubChem BioAssay)
The list is not random: actives were taken first. Their share in the collection is about 5.9%.
IDH1 mut inh – inhibitors of human IDH1 R132H; 70,000 compounds, 0.18% hits; O75874; IDH1 R132H reductase, diaphorase/resazurin fluorescence, 60 min; AID 624101; inhibition, % at 10 µM; in the data active = inhibition above about 34%; inconclusive = no clear call, values can overlap the other calls; inactive = below about 11%;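 note: 0% = DMSO and 100% = no enzyme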
Target sequence (O75874 whole entry R132H): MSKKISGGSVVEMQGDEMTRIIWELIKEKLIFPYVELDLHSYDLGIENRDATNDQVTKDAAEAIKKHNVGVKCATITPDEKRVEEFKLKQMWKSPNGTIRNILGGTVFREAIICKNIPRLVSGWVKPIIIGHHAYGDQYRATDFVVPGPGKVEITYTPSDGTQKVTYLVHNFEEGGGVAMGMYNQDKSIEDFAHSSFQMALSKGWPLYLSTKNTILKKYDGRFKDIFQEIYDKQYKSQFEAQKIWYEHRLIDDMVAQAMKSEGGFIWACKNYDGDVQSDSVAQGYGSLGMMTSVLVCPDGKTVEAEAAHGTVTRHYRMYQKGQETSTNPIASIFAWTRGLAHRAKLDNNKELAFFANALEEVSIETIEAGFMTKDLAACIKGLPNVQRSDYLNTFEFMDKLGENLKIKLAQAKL
Pf Dd2 inh – inhibitors of Plasmodium falciparum Dd2 growth; P. falciparum Dd2 growth, SYBR Green, 72 h; active compounds read low; activity change, % at 10 µM; 94,000 compounds, 2.3% hits; AID 1159554; in the data active = activity change below about -80%; inconclusive = no clear call, values can overlap the other calls
KDM4C inh – inhibitors of human demethylase GASC-1 KDM4C; GST-KDM4C 2-372, H3K9me3 peptide, LANCE TR-FRET; inhibition, % at 12.5 µM; 96,000 compounds, 0.15% hits; AID 720574;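 active = mean replicate inhibition above about 25%, with at least 55% of replicates also reaching it, limit read from the data, passing the limit was not always enough; inconclusive = only one of those two conditions met; inactive = neither condition met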
Target sequence (Q9H3R0 2-372 limits assumed): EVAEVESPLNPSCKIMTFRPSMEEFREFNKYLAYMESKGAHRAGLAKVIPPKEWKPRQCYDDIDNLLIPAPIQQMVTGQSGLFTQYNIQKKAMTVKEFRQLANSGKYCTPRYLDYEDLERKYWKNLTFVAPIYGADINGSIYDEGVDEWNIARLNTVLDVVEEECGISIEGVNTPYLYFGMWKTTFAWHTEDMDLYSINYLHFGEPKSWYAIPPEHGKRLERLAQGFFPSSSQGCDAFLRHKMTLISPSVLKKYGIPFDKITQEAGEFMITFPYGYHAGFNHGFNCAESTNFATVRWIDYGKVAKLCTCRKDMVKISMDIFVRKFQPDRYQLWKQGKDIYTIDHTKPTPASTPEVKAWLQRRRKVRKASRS
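Material: N-terminal GST-fused human GASC-1 (KDM4C) fragment, residues 2-372. Input: 10 nM enzyme. Incubation: enzyme reaction 30 min, then detection 60 min, both room temperature. Doses: one test concentration per compound. Read-out basis: inhibition from TR-FRET ratio decrease. Detection: LANCE TR-FRET, excitation 340 nm, emissions 618 and 671 nm.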
T cruzi growth-1 – inhibitors of T. cruzi proliferation; T. cruzi beta-gal in NIH3T3, GalScreen luminescence, 90 h; inhibition, % at 8.34 µM; 77,000 compounds, 5.9% hits;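 active = mean inhibition above about 93%, with at least 55% of replicates each passing it, limit read from the data, passing the limit was not always enough; inconclusive = only one of those two conditions holds; inactive = neither condition holds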
T cruzi growth-2 – blocks T. cruzi growth in NIH3T3 host cells | shares compounds with T cruzi growth-1 | T. cruzi beta-gal in NIH3T3, GalScreen luminescence, 90 h | inhibition, % at 8.35 µM | 5,600 compounds, 72% hits;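 active = mean replicate inhibition above about 95% and at least 55% of replicates individually reaching it, limit read from the data; inconclusive = only one of the two criteria is met; inactive = neither criterion is met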
T cruzi growth-3 – inhibitors of T. cruzi proliferation. shares compounds with T cruzi growth-1. 5,600 compounds, 21% hits. AID 651740. inhibition, % at 2.09 µM. T. cruzi beta-gal in NIH3T3, GalScreen luminescence, 90 h;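 active = mean inhibition above about 95%, with at least 55% of replicates also reaching it, limit read from the data; inconclusive = meets just one of the two conditions; inactive = meets neither condition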;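 note: plate controls were neutral control median for no effect and positive control median for full effect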
3T3 cytotox – kills mouse NIH/3T3 fibroblasts; cytotoxicity (signal decrease), % at 8.35 µM; shares compounds with T cruzi growth-1; AID 651742; NIH/3T3 viability, CellTiter-Glo ATP luminescence, 90 h; 5,600 compounds, 14% hits;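 active = mean signal decrease across replicates above about 35% based on untreated-well scatter, with enough replicates individually passing, limit read from the data; inconclusive = no rule stated though some were filed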;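 note: 0% = median of neutral control wells and 100% = median of positive control wells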
3T3 cytotox 2 – NIH/3T3 (mouse) viability loss | shares compounds with T cruzi growth-1 | NIH/3T3 viability, CellTiter-Glo ATP luminescence, 90 h | inhibition, % at 24.9 µM | 5,600 compounds, 56% hits | AID 651744;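 active = mean loss of cell viability signal at or above a set limit, and enough replicates individually reaching it; inconclusive = meets only the mean limit or only the replicate share; inactive = meets neither condition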;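 note: 0% = median of neutral control wells and 100% = median of positive control wells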
Numbers without * were called inactive; ? = inconclusive; nt = no result given; + = active, no number; ! = a repeat was not active.

SMILES | IDH1 mut inh | Pf Dd2 inh | KDM4C inh | T cruzi growth-1 | T cruzi growth-2 | T cruzi growth-3 | 3T3 cytotox | 3T3 cytotox 2
C[C@H]1CCCCO[C@H](CN(C)Cc2ccc3c(c2)OCO3)[C@@H](C)CN([C@@H](C)CO)C(=O)c2cc(NC(=O)NC3CCCCC3)ccc2O1 | nt | nt | -1 | 100* | 108* | 51 | 18 | 102*
O=S(=O)(Cc1ccccc1)N1CCCCN2[C@H](CO)[C@@H](c3ccc(-c4ccc(F)cc4)cc3)[C@@H]2C1 | nt | 0 | 0 | 109* | 108* | 52 | 23 | 102*
C[C@H]1CN([C@@H](C)CO)C(=O)c2cccc(NC(=O)C3CCCCC3)c2O[C@H]1CN(C)Cc1ccc(C(=O)Nc2ccccc2N)cc1 | nt | -69 | -1 | 80 | nt | nt | nt | nt
O=C1c2ccccc2S(=O)(=O)N1CC(O)Cn1c2ccc(Cl)cc2c2cc(Cl)ccc21 (stereo unspecified) | -1 | nt | nt | nt | nt | nt | nt | nt
COc1cc(O)c(C(=O)c2c(O)cc(C)cc2O)c(C(=O)O)c1 | 12 | nt | nt | nt | nt | nt | nt | nt
C[C@H]1CN([C@@H](C)CO)C(=O)c2c(c3ccccc3n2C)-c2ccccc2CO[C@@H]1CN(C)S(=O)(=O)c1cccc(F)c1 | nt | -88* | 7 | 102* | 108* | 86 | -22 | 27*
COc1ccccc1C#Cc1ccc([C@@H]2[C@@H](C#N)N(C(=O)C3CCC3)[C@H]2CO)cc1 | nt | -73 | -3 | 97* | 104* | 111* | -24 | 6
O=C(CSc1nnc(-c2ccco2)n1-c1ccccc1)c1ccc(F)cc1 | 0 | nt | nt | nt | nt | nt | nt | nt
COc1ccc(NC(=O)Nc2ccc3c(c2)C(=O)N([C@@H](C)CO)C[C@H](C)[C@H](CN(C)C(=O)Nc2ccc(OC)cc2)OCCCC[C@@H](C)O3)cc1 | 0 | -71 | 2 | nt | nt | nt | nt | nt
C[C@@H]1CN([C@@H](C)CO)C(=O)c2cccc(NC(=O)c3ccc(-c4nccs4)cc3)c2O[C@H]1CN(C)C(=O)Nc1ccc(C(F)(F)F)cc1 | nt | -44 | -2 | 120* | 87 | 82 | 24 | 70*
O=C(Nc1cc(Cl)cc(Cl)c1)N[C@H]1CC[C@@H](CCNS(=O)(=O)c2cccc(F)c2)O[C@@H]1CO | 0 | 6 | -2 | ? | 100* | 39 | 40* | 81*
Cc1ccc(S(=O)(=O)N(C)C[C@H]2OCCCC[C@@H](C)Oc3ccc(NC(=O)Nc4ccccc4)cc3C(=O)N([C@H](C)CO)C[C@H]2C)cc1 | -1 | -87* | -1 | 113* | 109* | 108* | -8 | 7
CCN(C(=O)CSc1nc2sc(C)c(C)c2c(=O)n1-c1ccccc1)c1ccccc1 | 0 | nt | nt | nt | nt | nt | nt | nt
CCC(=O)N1CC[C@H]2[C@@H]1c1cc(-c3ccccc3)ccc1N(C)[C@H]2CO | nt | 0 | 2 | 45 | nt | nt | nt | nt
COC(=O)[C@H]1[C@H](CO)[C@H]2Cn3c(ccc(-c4ccccc4OC)c3=O)[C@H]2N1CC1CCCC1 | nt | nt | 5 | + | 44 | -12 | -7 | 28*
C[C@H]1CN([C@@H](C)CO)C(=O)Cc2cc(NC(=O)Nc3cccc4ccccc34)ccc2O[C@@H]1CN(C)Cc1ccc(-c2ccccc2)cc1 | 0 | -34 | 1 | 102* | 109* | 107* | 1 | 3
C[C@H](CO)N1C[C@H](C)[C@@H](CN(C)C(=O)Cc2ccccn2)Oc2cc(C#Cc3ccccc3)ccc2S1(=O)=O | 2 | -73 | 4 | 68 | nt | nt | nt | nt
CC(C(=O)Nc1ccc(Oc2ccccc2)cc1)N1c2cccc3cccc(c23)S1(=O)=O (stereo unspecified) | 0 | nt | nt | nt | nt | nt | nt | nt
CC(C)C#Cc1ccc2c(c1)O[C@H](CN(C)C(=O)C1CCCCC1)[C@H](C)CN([C@H](C)CO)S2(=O)=O | nt | -16 | -4 | 100* | 108* | 88 | 13 | 105*
C[C@H](CO)N1C[C@H](C)[C@H](CN(C)Cc2ccc(C(F)(F)F)cc2)OCCCC[C@H](C)Oc2ccc(NS(=O)(=O)c3cccs3)cc2C1=O | nt | -38 | 1 | nt | nt | nt | nt | nt
C[C@@H]1CCCCO[C@H](CN(C)S(=O)(=O)c2ccc(Cl)cc2)[C@@H](C)CN([C@@H](C)CO)C(=O)c2cc(NC(=O)Nc3ccc(C(F)(F)F)cc3)ccc2O1 | nt | -88* | 3 | ? | 106* | 110* | 28 | 34*
CC(C)CC#Cc1ccc([C@H]2[C@H]3CN(C(=O)Nc4ccccc4)CCCCN3[C@H]2CO)cc1 | nt | 4 | 8 | 101* | 98* | 91 | 27 | 83*
C[C@H]1CN([C@@H](C)CO)C(=O)c2c(c3ccccc3n2C)-c2ccccc2CO[C@H]1CN(C)Cc1cccc(C(F)(F)F)c1 | nt | -75 | -4 | nt | nt | nt | nt | nt
CCOC(=O)c1c(NC(=O)CSc2nc3ccccc3c(=O)[nH]2)sc2c1CCCC2 | 0 | nt | nt | nt | nt | nt | nt | nt
C[C@H](CO)N1C[C@H](C)[C@H](CN(C)S(=O)(=O)c2cccc(F)c2)Oc2ncc(C#Cc3ccc(C(F)(F)F)cc3)cc2C1=O | -4 | -79 | 0 | ? | 101* | 109* | 25 | 36*
SMILES | IDH1 mut inh | Pf Dd2 inh | KDM4C inh | T cruzi growth-1 | T cruzi growth-2 | T cruzi growth-3 | 3T3 cytotox | 3T3 cytotox 2
COc1ccc(OC)c(S(=O)(=O)Nc2ccc(O)c(Sc3nc4ccccc4s3)c2)c1 | 19 | nt | nt | nt | nt | nt | nt | nt
C[C@@H]1CN([C@@H](C)CO)C(=O)c2cc(C#Cc3cccc(F)c3)cnc2O[C@H]1CN(C)C(=O)C1CCCCC1 | 0 | -52 | 5 | 117*! | 105* | 61 | 13 | 92*
C[C@H](CO)N1C[C@H](C)[C@H](CN(C)Cc2ccccc2)Oc2ccc(NS(=O)(=O)c3ccc(F)cc3)cc2CC1=O | 4 | -41 | 1 | 72 | nt | nt | nt | nt
CC1CCc2c(sc(NC(=O)CCN3C(=O)c4ccccc4C3=O)c2C#N)C1 (stereo unspecified) | 0 | nt | nt | nt | nt | nt | nt | nt
C[C@@H]1CN([C@@H](C)CO)C(=O)c2cc(NC(=O)Nc3ccccc3)ccc2O[C@@H](C)CCCCO[C@H]1CN(C)Cc1ccc(Cl)c(Cl)c1 | 0 | -75 | 6 | 69 | nt | nt | nt | nt
COc1ccccc1-c1ccc2c(c1)O[C@H](CN(C)S(=O)(=O)c1ccccc1)[C@@H](C)CN([C@H](C)CO)S2(=O)=O | 0 | -65 | nt | 86 | nt | nt | nt | nt
Cc1cccc(-c2ccc([C@@H]3[C@H](CO)N4CCCCN(Cc5cncnc5)C[C@@H]34)cc2)c1 | nt | -27 | 0 | 86 | nt | nt | nt | nt
Cc1ccc(S(=O)(=O)Nc2ccc3c(c2)C(=O)N([C@H](C)CO)C[C@H](C)[C@H](CN(C)C(=O)Nc2ccc(C(F)(F)F)cc2)OCCCC[C@@H](C)O3)cc1 | 3 | -51 | 1 | 103* | 104* | 54 | 40* | 48*
CCCC#Cc1ccc([C@H]2[C@@H](CO)N3CCCCN(S(=O)(=O)c4ccccc4C)C[C@@H]23)cc1 | nt | -73 | 14 | 108* | 100* | 94 | 3 | -4
